RGS4 block: RGS4 inhibitors, primary screen, cell-based, HEK293 M3R inducible RGS4, calcium flux; Regulator of G-protein signaling 4 (Homo sapiens), P49798; Fluo-4 calcium flux; hits give high values; triggered by carbachol at its EC20; B-score at 10 µM; actives 0.45% (n = 310,000);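 active = B-score, a plate-corrected calcium signal, over three deviations above library mean, with baseline fluorescence within five deviations of library mean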;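 also: RGS4 expression induced by doxycycline in cells with stable M3 receptor; B-score is computed from the integrated fluorescence ratio over baseline after carbachol; higher B-score means a larger calcium signal and so more RGS4 inhibition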
Target sequence (P49798 whole entry, looked up): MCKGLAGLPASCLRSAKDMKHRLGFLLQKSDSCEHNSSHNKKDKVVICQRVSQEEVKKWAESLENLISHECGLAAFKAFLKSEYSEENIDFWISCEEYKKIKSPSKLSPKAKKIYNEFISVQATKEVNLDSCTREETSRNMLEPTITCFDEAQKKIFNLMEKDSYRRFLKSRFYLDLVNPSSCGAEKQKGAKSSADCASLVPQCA
MrgX1 allo act: positive allosteric modulators of MrgX1, primary screen, HEK293 cells, Fluo-4 calcium flux; Mas-related G-protein coupled receptor member X1 (Homo sapiens), Q96LB2; FDSS; hits give high values; B-score at 10 µM; actives 0.63% (n = 310,000); AID 588675, 2011;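 active = plate-corrected calcium response at least 3 library SD above typical, normal starting fluorescence, not activating the receptor alone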;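 also: compound read alongside a low EC10 to EC30 dose of BAM8-22 agonist; peak minus trough fluorescence over baseline measured at the second addition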
MrgX1 antag: antagonists of human MrgX1 receptor, primary screen, HEK293 cells, Fluo-4 calcium flux | Mas-related G-protein coupled receptor member X1 (Homo sapiens), Q96LB2 | BAM8-22 antagonism; hits give low values | B-score at 10 µM | actives 1.3% (n = 310,000) | AID 588676, 2011;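 active = calcium-response B-score plate-corrected more than 3 library SD below zero, starting fluorescence within 5 deviations, no agonist response on first addition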;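 also: peak minus trough fluorescence over baseline after final BAM8-22 challenge near maximal dose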
MrgX1 ag: agonists of human MrgX1 receptor, primary screen, HEK293 cells, Fluo-4 calcium flux | Mas-related G-protein coupled receptor member X1 (Homo sapiens), Q96LB2 | B-score at 10 µM | Fluo-4 calcium fluorescence, agonist mode; hits give high values | actives 0.44% (n = 310,000);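 active = calcium response B-score plate-corrected fluorescence ratio at least 3 library SD, with starting fluorescence B-score inside 5 SD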
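System – MrgX1-expressing HEK293 cells · Incubation – cells plated overnight, dye loaded 0.5 h 37 °C, 0.5 h room temperature · Technique – kinetic Fluo-4 NW fluorescence of intracellular calcium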
RGS4 pot: RGS4 potentiators or activators, primary screen, cell-based, HEK293 M3R inducible RGS4, calcium flux; B-score at 10 µM; AID 463111, 2010; carbachol calcium flux Fluo4; hits give low values; actives 0.92% (n = 310,000);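 active = B-score of the integrated calcium signal more than 4 SD below the library mean, with starting fluorescence not abnormally high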;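 also: negative B-score means reduced calcium response which marks RGS4 activation or potentiation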
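Material: Inducible-RGS4 HEK293 cells carrying M3 receptor; also added: carbachol at ECmax as muscarinic agonist stimulus; incubation: compound preincubation 20 min at room temperature before agonist; signal: Fluo4-AM (2 µM) calcium-flux fluorescence, kinetic read; measure: integrated calcium ratio converted to B score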
MrgX1 ag confirm: MrgX1 receptor agonists, duplicate retest, confirmation, HEK293 cells, Fluo-4 calcium flux; shares compounds with MrgX1 ag; Fluo-4 calcium fluorescence, FDSS; activation, % at 10 µM; actives 78% (n = 600); AID 602412, 2012;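 active = calcium signal rise, corrected for plate position, at least 3 library SD high, with starting brightness within 5 such deviations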; also: reference of the scale not given here
HEK293 Ca flux: nonspecific calcium signal in parental HEK293, confirmation, counter-screen for MrgX1 antagonist project, parental HEK293 cells, Fluo-4 calcium flux | shares compounds with MrgX1 antag | Fluo-4 calcium fluorescence, FDSS | fluorescence ratio F(max-min)/F0 at 10 µM | actives 2% (n = 4,000);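 active = duplicate-averaged calcium fluorescence ratio at least three times the standard deviation of buffer wells, a nonspecific response in parental cells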
HEK293 Ca counter: calcium response in parental HEK293 cells, primary screen, counter-screen for MrgX1 allosteric activator project, cell-based, Fluo-4 calcium flux, duplicate. Fluo-4 fluorescence ratio; hits give high values. fluorescence ratio F(max-min)/F0 at 10 µM. shares compounds with MrgX1 antag. actives 0.4% (n = 4,000);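 active = calcium fluorescence ratio, averaged over duplicates, at least 3 SD of the buffer-well ratio, meaning a nonspecific response in receptor-free cells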;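 also: untransfected parental HEK293 lacking MrgX1 used as counterscreen for MrgX1 allosteric activators; fluorescence change taken during the second addition on a kinetic imager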
HEK293 Ca cntr2: calcium response in parental HEK293 cells, primary screen, counter-screen for MrgX1 agonist project, cell-based, Fluo-4 calcium flux, duplicate, agonist mode; shares compounds with MrgX1 antag; Fluo-4 calcium fluorescence (FDSS); hits give high values; fluorescence ratio F(max-min)/F0 at 10 µM; actives 8.7% (n = 4,000); AID 624115, 2012;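 active = calcium fluorescence ratio at least three times the spread of buffer wells, meaning a non-specific response in parental cells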
An asterisk follows results filed as active; i = inactive; . = no result given. Most compounds without a hit are left out; they make up all but 3.5% or so of the library.

SMILES	RGS4 block	MrgX1 allo act	MrgX1 antag	MrgX1 ag	RGS4 pot	MrgX1 ag confirm	HEK293 Ca flux	HEK293 Ca counter	HEK293 Ca cntr2
CCCCNC(=O)[C@H]1C[C@H]1[C@@H](O)[C@H](CO)NC(=O)[C@H](COCc1ccccc1)NC(=O)OC(C)(C)C	i	i	i	i	i	.	.	.	.
C=C(C)Cn1c(SCC(=O)O)nnc1-c1ccccc1	i	i	i	i	i	.	.	.	.
Cc1ccc(NC(=O)C2CCN(S(=O)(=O)c3ccc4c(c3)OCCO4)CC2)nc1	i	i	i	i	i	.	.	.	.
O=S(=O)(Nc1c(O)ccc2ccccc12)c1ccccc1	i	i	i	29*	i	i	i	i	i
CN(Cc1c(C(=O)N2CCCCCCC2)nc2ccc(Cl)cn12)C1CCOC1 (stereo unspecified)	i	i	i	i	i	.	.	.	.
Cc1[nH]c2ccccc2c1-c1nc(N)sc1C	i	i	i	38*	i	i	i	i	i
O=C1c2c([N+](=O)[O-])cc([N+](=O)[O-])cc2S(=O)N1Cc1ccccc1 (stereo unspecified)	i	i	i	i	i	.	.	.	.
CCOC(=O)c1sc(SC)c2c1CCCC2=O	i	i	i	i	i	.	.	.	.
CS(=O)(=O)c1nc(-c2ccccc2)cc(C(F)(F)F)n1	i	i	i	38*	i	184%*	i	i	i
CCCCCC(=O)N/N=C(\C)c1ccccn1	i	i	i	86*	i	i	i	i	i
N=C(N)SCCc1cccc(CCSC(=N)N)c1	i	i	i	40*	i	181%*	i	i	i
CCN(CC)c1ccc(C=C2C(=O)OC3(CCCC3)OC2=O)cc1	i	i	i	74*	i	440%*	i	i	110*
CCCOc1ccc(C(=O)NNC(=S)NC(=O)c2ccccc2)cc1	i	i	i	91*	-8.4*	663%*	i	i	128*
O=C(CC(=O)N/N=C/c1ccc(C(=O)O)cc1)NCCc1ccccc1	i	i	i	i	i	.	.	.	.
CC(NC(=O)Cn1nc(C(F)(F)F)c2c1CCC2)c1ccccc1 (stereo unspecified)	i	i	i	31*	i	134%*	i	i	i
O=C(CN(c1ccc(F)cc1)S(=O)(=O)c1ccc2c(c1)OCCO2)Nc1cccnc1	i	i	i	40*	i	i	i	i	i
O=C(Nc1ccc(Cl)cc1)[C@@H]1[C@@H]2C(=O)N(c3ccc(Cl)cc3)C(=O)[C@@H]2[C@H]2C=CC=NN21	i	i	i	i	i	.	.	.	.
COc1ccc(/C=N/NC(=O)CCC(=O)Nc2ccccc2)cc1OC	i	i	i	i	i	.	.	.	.
O=C(CCc1nnc(CCC2CCCCC2)o1)NCCc1cccnc1	i	i	i	i	i	.	.	.	.

Source: PubChem BioAssay
